According to ChEMBL document CHEMBL3351740, “Identification of a novel aminotetralin class of HDAC6 and HDAC8 selective inhibitors” (J Med Chem, 2014):

Columns and labels:
[1] = system: Liver microsome; assay: Stability in human liver microsomes at 1 uM after 3 to 30 mins by LC-MS/MS analysis; type: ADME
Outline: (§1)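 Liver microsomes at 0.5 mg/mL (human or mouse) in 100 mM potassium phosphate, pH 7.4, with 1 μM compound, prewarmed 10 min at 37 °C. Reaction started with NADPH (10 mM) and stopped at 0, 3, 6, 9, 15 and 30 min with ice-cold methanol holding tolbutamide internal standard. Centrifuged 10 min at 4 °C; supernatant analysed by LC-MS/MS.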

[2] = system: Liver; assay: Stability in mouse liver microsomes at 1 uM after 3 to 30 mins by LC-MS/MS analysis; type: ADME; outline: as §1

Stability [1]: Stable | Stability [2]: Stable
SMILES: O=C(NO)c1ccc2c(c1)C[C@H](Nc1nccc(-c3cccnc3)n1)CC2
